Experimental data: ChEMBL document CHEMBL3272200, “Synthsis and antitumor properties of bis(quinaldine) derivatives” (J Med Chem, 1977)

Tests used:
P388 [1] = experiment: Antitumor activity against mouse P388 cells assessed as mean animal survival time at 12.5 mg/kg administered qd for 1 to 9 days relative to control; format: functional
In short: (§1)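 P-388 leukemia survival test. The value is T/C: mean or median survival time of treated animals divided by that of control animals, expressed as a percentage. A compound counts as active if it gives reproducible T/C values of 125% or more.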

[2] = Retardation factor of the compound using n-BuOH-AcOH-H2O at ratio of 3:1:2 as solvent system by silica gel based chromatography; format: physicochemical
P388 [3] = experiment: Antitumor activity against mouse P388 cells assessed as mean animal survival time at 6.25 mg/kg administered qd for 1 to 9 days relative to control; format: functional; in short: as §1
Calf thymus DNA [4] = experiment: Binding affinity to calf thymus DNA assessed as inhibition of DNA-dependent Escherichia coli RNA polymerase activity by measuring [14C]ATP incorporation by liquid scintillation spectrometer analysis; format: nucleic-acid assay; conditions: for inhibition: Bos taurus; for IC50: read-out: I50
In short: (§2)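 0.125 mL mix: Tris-HCl pH 8.0 5 μmol, MgCl2 1.25 μmol, β-mercaptoethanol 1.25 μmol, CTP/UTP/GTP 0.019 μmol each, [8-14C]ATP 0.019 μmol, calf thymus DNA 3.65 μg. Compound in 5 μL MeOH (MeOH-only controls) added before the E. coli enzyme. Incubated 10 min at 37. Acid-insoluble label collected by filter-disk method and scintillation counted. Triplicates.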

Calf thymus DNA [5] = experiment: Binding affinity to calf thymus DNA assessed as inhibition of DNA-dependent Escherichia coli RNA polymerase activity by measuring [14C]ATP incorporation at 10 uM by liquid scintillation spectrometer analysis; format: nucleic-acid assay; conditions: Bos taurus; in short: as §2
Calf thymus DNA [6] = experiment: Binding affinity to calf thymus DNA assessed as inhibition of DNA-dependent Escherichia coli RNA polymerase activity by measuring [14C]ATP incorporation at 5 uM by liquid scintillation spectrometer analysis; format: nucleic-acid assay; conditions: Bos taurus; in short: as §2
Calf thymus DNA [7] = experiment: Binding affinity to calf thymus DNA assessed as inhibition of DNA-dependent Escherichia coli RNA polymerase activity by measuring [14C]ATP incorporation at 7.5 uM by liquid scintillation spectrometer analysis; format: nucleic-acid assay; conditions: Bos taurus; in short: as §2
Calf thymus DNA [8] = experiment: Binding affinity to calf thymus DNA assessed as change in melting temperature at 10 uM by spectrophotometer analysis; format: nucleic-acid assay; conditions: Bos taurus
In short: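 Drug at 1×10^-5 M with 15 μg/mL calf thymus DNA in 5 mM phosphate buffer, pH 7.4. Absorbance followed at 260 nm while temperature rose at 1.0 °C/min to give the melting temperature.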

Calf thymus DNA [9] = experiment: Binding affinity to calf thymus DNA assessed as inhibition of DNA-dependent Escherichia coli RNA polymerase activity by measuring [14C]ATP incorporation at 0.1 mM by liquid scintillation spectrometer analysis; format: nucleic-acid assay; conditions: Bos taurus; in short: as §2
Calf thymus DNA [10] = experiment: Binding affinity to calf thymus DNA assessed as inhibition of DNA-dependent Escherichia coli RNA polymerase activity by measuring [14C]ATP incorporation at 50 uM by liquid scintillation spectrometer analysis; format: nucleic-acid assay; conditions: Bos taurus; in short: as §2
Calf thymus DNA [11] = experiment: Binding affinity to calf thymus DNA assessed as inhibition of DNA-dependent Escherichia coli RNA polymerase activity by measuring [14C]ATP incorporation at 2.5 uM by liquid scintillation spectrometer analysis; format: nucleic-acid assay; conditions: Bos taurus; in short: as §2
P388 [12] = experiment: Antitumor activity against mouse P388 cells assessed as mean animal survival time at 400 mg/kg administered qd for 1 to 9 days relative to control; format: functional; in short: as §1
P388 [13] = experiment: Antitumor activity against mouse P388 cells assessed as mean animal survival time at 25 mg/kg administered qd for 1 to 9 days relative to control; format: functional; in short: as §1
P388 [14] = experiment: Antitumor activity against mouse P388 cells assessed as mean animal survival time at 100 mg/kg administered qd for 1 to 9 days relative to control; format: functional; in short: as §1

In the case of Cc1cc(NCCCCCCCNc2cc(C)nc3cc([N+](=O)[O-])ccc23)c2ccc([N+](=O)[O-])cc2n1.Cl, the T/C (P388 [1]) is reported as 149% and the Rf [2] is reported as 0.79.
Cc1cc(NCCCCNCCCNc2cc(C)nc3cc([N+](=O)[O-])ccc23)c2ccc([N+](=O)[O-])cc2n1.Cl gave a T/C (P388 [1]) of 150% and a Rf [2] of 0.73.
CC(=O)O.Cc1cc(NCCCCCCCCNc2cc(C)nc3cc(N)ccc23)c2ccc(N)cc2n1 showed a T/C (P388 [3]) of 134%.
For Cc1cc(NCCCNCCCNc2cc(C)nc3cc(N)ccc23)c2ccc(N)cc2n1, the inhibition (Calf thymus DNA [4]) was “Dose-dependent effect”, the inhibition (Calf thymus DNA [5]) was 96% and the inhibition (Calf thymus DNA [6]) was 9%. It also gave an inhibition (Calf thymus DNA [7]) of 31%, a ΔTm (Calf thymus DNA [8]) of 22.5 °C and an inhibition (Calf thymus DNA [9]) of 94%. The inhibition (Calf thymus DNA [10]) was 98% and the inhibition (Calf thymus DNA [11]) was 0%.
Cc1cc(NCCCCCCCCNc2cc(C)nc3cc(N)ccc23)c2ccc(N)cc2n1.Cl gave an IC50 (Calf thymus DNA [4]) of 6 µM and a Rf [2] of 0.7.
With Cc1cc(NCCCCCCNc2cc(C)nc3ccc(N)cc23)c2cc(N)ccc2n1.Cl the T/C (P388 [12]) was 254% and the ΔTm (Calf thymus DNA [8]) was 18 °C.
Cc1cc(NCCCNCCCNc2cc(C)nc3cc(N)ccc23)c2ccc(N)cc2n1.Cl showed an IC50 (Calf thymus DNA [4]) of 6 µM and a Rf [2] of 0.57.
Cc1cc(NCCCCCCNc2cc(C)nc3cc(N)ccc23)c2ccc(N)cc2n1.Cl gave an IC50 (Calf thymus DNA [4]) of 6 µM and a Rf [2] of 0.6.
In the case of Cc1cc(NCCCCCCCNc2cc(C)nc3cc(N)ccc23)c2ccc(N)cc2n1, the inhibition (Calf thymus DNA [4]) is reported as “Dose-dependent effect”, the inhibition (Calf thymus DNA [5]) is reported as 63% and the inhibition (Calf thymus DNA [6]) is reported as 0%. It also gave an inhibition (Calf thymus DNA [7]) of 24%, a ΔTm (Calf thymus DNA [8]) of 17 °C and an inhibition (Calf thymus DNA [9]) of 98%. For the same compound, the inhibition (Calf thymus DNA [10]) was 98% and the inhibition (Calf thymus DNA [11]) was 0%.
With Cc1cc(NCCCCNCCCNc2cc(C)nc3cc(N)ccc23)c2ccc(N)cc2n1.Cl the IC50 (Calf thymus DNA [4]) was 6 µM and the Rf [2] was 0.5.
Compound Cc1cc(NCCCNCCCNc2cc(C)nc3cc([N+](=O)[O-])ccc23)c2ccc([N+](=O)[O-])cc2n1.Cl has a Rf [2] of 0.69 and a T/C (P388 [13]) of 150%.
For Cc1cc(NCCCCCCNc2cc(C)nc3cc(N)ccc23)c2ccc(N)cc2n1, the inhibition (Calf thymus DNA [4]) was “Dose-dependent effect”, the inhibition (Calf thymus DNA [5]) was 91% and the inhibition (Calf thymus DNA [6]) was 29%. For the same compound, the inhibition (Calf thymus DNA [7]) was 50%, the ΔTm (Calf thymus DNA [8]) was 19 °C and the inhibition (Calf thymus DNA [9]) was 97%. The inhibition (Calf thymus DNA [10]) was 93% and the inhibition (Calf thymus DNA [11]) was 0%.
Cc1cc(NCCCCCCCCNc2cc(C)nc3cc([N+](=O)[O-])ccc23)c2ccc([N+](=O)[O-])cc2n1.Cl gave a T/C (P388 [1]) of 110% and a Rf [2] of 0.8.
With CC(=O)O.Cc1cc(NCCCCCCCNc2cc(C)nc3cc(N)ccc23)c2ccc(N)cc2n1 the T/C (P388 [3]) was 196%.
For CC(=O)O.Cc1cc(NCCCNCCCNc2cc(C)nc3cc(N)ccc23)c2ccc(N)cc2n1, the T/C (P388 [1]) was 150%.
With Cc1cc(NCCCCCCCCNc2cc(C)nc3cc(N)ccc23)c2ccc(N)cc2n1 the inhibition (Calf thymus DNA [4]) was “Dose-dependent effect”, the inhibition (Calf thymus DNA [5]) was 95% and the inhibition (Calf thymus DNA [6]) was 38%. The inhibition (Calf thymus DNA [7]) was 91%, the ΔTm (Calf thymus DNA [8]) was 18.5 °C and the inhibition (Calf thymus DNA [9]) was 97%. The inhibition (Calf thymus DNA [10]) was 95% and the inhibition (Calf thymus DNA [11]) was 0%.
With CC(=O)O.Cc1cc(NCCCCNCCCNc2cc(C)nc3cc(N)ccc23)c2ccc(N)cc2n1 the T/C (P388 [13]) was 165%.
Compound Cc1cc(NCCCCCCNc2cc(C)nc3cc([N+](=O)[O-])ccc23)c2ccc([N+](=O)[O-])cc2n1.Cl has a Rf [2] of 0.77 and a T/C (P388 [14]) of 99%.
With Cc1cc(NCCCCNCCCNc2cc(C)nc3cc(N)ccc23)c2ccc(N)cc2n1 the inhibition (Calf thymus DNA [4]) was “Dose-dependent effect”, the inhibition (Calf thymus DNA [5]) was 95% and the inhibition (Calf thymus DNA [6]) was 17%. The inhibition (Calf thymus DNA [7]) was 38%, the ΔTm (Calf thymus DNA [8]) was 19.5 °C and the inhibition (Calf thymus DNA [9]) was 92%. The inhibition (Calf thymus DNA [10]) was 94% and the inhibition (Calf thymus DNA [11]) was 0%.
In the case of CC(=O)O.Cc1cc(NCCCCCCNc2cc(C)nc3cc(N)ccc23)c2ccc(N)cc2n1, the T/C (P388 [13]) is reported as 158%.
Cc1cc(NCCCCCCCNc2cc(C)nc3cc(N)ccc23)c2ccc(N)cc2n1.Cl gave an IC50 (Calf thymus DNA [4]) of 6 µM and a Rf [2] of 0.63.
